Reference: article PMC11484934 (Nature Communications, 2024)

How the values were obtained:
recombinant human GAPDH = recombinant human GAPDH (Homo sapiens, UniProt P04406); assay: Thermal shift assay with purified recombinant protein; assay type: binding; conditions: FBP vs H2O, CBB staining
Outline: (§1)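 Purified recombinant human protein (0.2 μg/μL) was treated with test compound or H2O for 30 min at 25 °C. It was split into six aliquots, each heated in parallel for 3 min at its set temperature, then spun 20,000 g for 20 min at 4 °C. Supernatants were run on SDS-PAGE and stained with Coomassie blue.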

PMM2 [1] = target: T1, PMM2 (Homo sapiens, UniProt O15305); assay: as above; assay type: binding; conditions: recombinant human PMM2, FBP vs H2O, CBB staining
T1 sequence (O15305 1-246): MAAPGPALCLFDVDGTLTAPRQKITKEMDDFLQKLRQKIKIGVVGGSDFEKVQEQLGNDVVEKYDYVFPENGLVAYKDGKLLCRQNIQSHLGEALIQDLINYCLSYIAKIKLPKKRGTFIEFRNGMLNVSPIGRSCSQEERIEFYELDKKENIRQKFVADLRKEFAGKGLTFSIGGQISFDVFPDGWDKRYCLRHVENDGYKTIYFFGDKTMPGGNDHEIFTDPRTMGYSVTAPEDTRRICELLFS
Outline: as §1

recombinant human PRPS1 = assay: as above; assay type: binding; conditions: recombinant human PRPS1, FBP vs H2O, CBB staining
Outline: as §1

PGM1 [2] = target: T2, PGM1 (Homo sapiens, UniProt P36871); assay: as above; assay type: binding; conditions: recombinant human PGM1, FBP vs H2O, CBB staining
T2 sequence (P36871 1-580 isoform P36871-2): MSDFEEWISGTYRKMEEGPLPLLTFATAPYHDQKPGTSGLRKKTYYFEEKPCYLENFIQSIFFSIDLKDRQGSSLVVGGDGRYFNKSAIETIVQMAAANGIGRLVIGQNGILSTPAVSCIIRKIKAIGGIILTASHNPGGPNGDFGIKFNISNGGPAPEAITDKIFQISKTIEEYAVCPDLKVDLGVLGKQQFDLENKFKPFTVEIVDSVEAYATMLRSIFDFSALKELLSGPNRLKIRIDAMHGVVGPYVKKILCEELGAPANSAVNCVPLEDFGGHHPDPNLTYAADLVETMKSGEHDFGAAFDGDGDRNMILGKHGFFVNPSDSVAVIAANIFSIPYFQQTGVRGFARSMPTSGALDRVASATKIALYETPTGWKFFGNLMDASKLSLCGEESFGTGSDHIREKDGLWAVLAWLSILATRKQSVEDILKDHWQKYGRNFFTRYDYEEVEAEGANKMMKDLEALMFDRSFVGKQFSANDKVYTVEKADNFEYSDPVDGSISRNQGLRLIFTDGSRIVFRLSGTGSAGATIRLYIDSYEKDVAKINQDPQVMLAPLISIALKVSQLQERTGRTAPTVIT
Outline: as §1

recombinant human RAN = assay: as above; assay type: binding; conditions: FBP vs H2O, CBB staining
Outline: as §1

recombinant human HDAC2 = recombinant human HDAC2 (Homo sapiens, UniProt Q92769); assay: as above; assay type: binding; conditions: recombinant human HDAC2, FBP vs H2O, CBB staining
Sequence of recombinant human HDAC2 (Q92769 whole entry): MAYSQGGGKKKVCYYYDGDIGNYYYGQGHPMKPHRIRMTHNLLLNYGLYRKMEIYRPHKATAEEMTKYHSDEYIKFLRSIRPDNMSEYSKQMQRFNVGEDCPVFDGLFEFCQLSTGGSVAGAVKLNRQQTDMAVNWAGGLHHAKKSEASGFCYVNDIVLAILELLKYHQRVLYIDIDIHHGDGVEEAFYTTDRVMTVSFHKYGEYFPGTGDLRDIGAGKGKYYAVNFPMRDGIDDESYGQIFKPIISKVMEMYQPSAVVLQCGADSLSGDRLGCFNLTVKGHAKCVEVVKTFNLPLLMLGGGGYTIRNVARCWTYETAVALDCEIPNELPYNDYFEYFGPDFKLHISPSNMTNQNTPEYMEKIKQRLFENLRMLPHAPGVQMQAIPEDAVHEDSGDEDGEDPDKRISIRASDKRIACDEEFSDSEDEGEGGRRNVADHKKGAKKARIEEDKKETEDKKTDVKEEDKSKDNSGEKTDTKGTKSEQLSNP
Outline: as §1

recombinant human OXSR1 = recombinant human OXSR1 (Homo sapiens, UniProt O95747); assay: as above; assay type: binding; conditions: recombinant human OXSR1, FBP vs H2O, CBB staining
Sequence of recombinant human OXSR1 (O95747 whole entry): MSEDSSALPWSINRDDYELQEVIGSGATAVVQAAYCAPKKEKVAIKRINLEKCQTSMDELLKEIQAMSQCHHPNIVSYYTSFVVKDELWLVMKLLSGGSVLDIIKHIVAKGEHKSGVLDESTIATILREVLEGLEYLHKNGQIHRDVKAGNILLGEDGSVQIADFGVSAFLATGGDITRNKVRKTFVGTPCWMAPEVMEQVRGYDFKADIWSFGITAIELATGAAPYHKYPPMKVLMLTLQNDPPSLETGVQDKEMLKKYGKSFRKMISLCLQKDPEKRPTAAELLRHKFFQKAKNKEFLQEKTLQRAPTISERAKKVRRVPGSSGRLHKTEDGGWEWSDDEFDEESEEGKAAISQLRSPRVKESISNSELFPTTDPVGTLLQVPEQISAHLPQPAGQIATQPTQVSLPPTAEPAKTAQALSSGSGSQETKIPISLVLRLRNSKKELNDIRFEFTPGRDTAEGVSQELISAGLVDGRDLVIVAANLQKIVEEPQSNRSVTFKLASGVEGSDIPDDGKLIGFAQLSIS
Outline: as §1

recombinant PGAM1 [3] = target: T3, recombinant PGAM1 (Homo sapiens, UniProt P18669); assay: PGAM1 enzyme activity assay; assay type: biochemical; conditions: for effect on PGAM1 enzymatic activity: PGAM1 enzymatic assay
T3 sequence (P18669 whole entry): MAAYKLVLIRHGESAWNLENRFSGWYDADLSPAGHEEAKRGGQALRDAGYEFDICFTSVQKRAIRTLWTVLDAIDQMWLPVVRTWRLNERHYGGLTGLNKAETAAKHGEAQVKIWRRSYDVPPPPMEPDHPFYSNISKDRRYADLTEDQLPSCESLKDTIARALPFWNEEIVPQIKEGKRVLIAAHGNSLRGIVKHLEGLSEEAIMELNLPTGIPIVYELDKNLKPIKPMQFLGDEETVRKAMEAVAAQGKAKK

PGAM1-H11A = target: T4, PGAM1-H11A (Homo sapiens, UniProt P18669, H11A); assay: PGAM1 enzyme activity assay, H11A mutant; assay type: biochemical
T4 sequence (P18669 1-254 H11A): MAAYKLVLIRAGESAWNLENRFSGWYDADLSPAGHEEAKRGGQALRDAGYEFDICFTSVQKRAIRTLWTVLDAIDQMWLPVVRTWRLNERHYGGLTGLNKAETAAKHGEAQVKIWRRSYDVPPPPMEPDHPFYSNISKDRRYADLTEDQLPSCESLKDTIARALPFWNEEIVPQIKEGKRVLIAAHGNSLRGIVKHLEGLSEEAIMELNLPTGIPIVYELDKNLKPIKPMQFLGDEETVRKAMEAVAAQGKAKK

PGM1 [4] = target: T2, PGM1; assay: PGM1 enzyme activity assay; assay type: biochemical
PMM2 [5] = target: T1, PMM2; assay: PMM2 enzyme activity assay; assay type: biochemical
recombinant PGAM1 [6] = target: T3, recombinant PGAM1; assay: Microscale thermophoresis; assay type: binding
Outline: (§2)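 Purified protein was labelled on lysines with a RED-NHS dye. It was mixed with test compound in 50 mM Tris-HCl pH 7.5, 100 mM NaCl, 0.05% Tween-20 and incubated 30 min at room temperature in the dark. The mix was loaded into capillaries for microscale thermophoresis on a Monolith NT.115.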

PGM1 [7] = target: T2, PGM1; assay: Microscale thermophoresis; assay type: binding
Outline: as §2

PMM2 [8] = target: T1, PMM2; assay: Microscale thermophoresis; assay type: binding
Outline: as §2

recombinant PGAM1 [9] = target: T3, recombinant PGAM1; assay: Histidine phosphorylation of recombinant PGAM1; assay type: biochemical; conditions: for PGAM1 phosphorylation / 3-pHis modification: immunoblotting and Phos-tag SDS-PAGE
Outline: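 Recombinant human PGAM1 was incubated with test compound. It was then analysed by Phos-tag SDS-PAGE or by immunoblotting with monoclonal antibodies specific for N3-phosphohistidine (3-pHis) and 1-phosphohistidine (1-pHis).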

[10] = target: Flag-tagged PGAM1 in HEK293T cells (Homo sapiens, UniProt P18669); assay type: cell-based; conditions: 30 min, glucose-free medium
Sequence of Flag-tagged PGAM1 in HEK293T cells (P18669 whole entry): as the sequence (P18669 whole entry) above

HepG2 cells [11] = assay: LC-MS/MS quantification of intracellular FBP concentrations; assay type: cell-based, human; conditions: HepG2 cells treated with 10 mM FBP, 30 min
Outline: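 HepG2 cells (2 × 10^6/well, triplicates) were allowed to adhere overnight. They were treated 0.5 h with 10 mM test compound or H2O in 5 mM or 25 mM glucose medium. After PBS washes, cells were extracted in cold 80% MeOH containing 13C6-labelled internal standard (0.1 µg/mL), centrifuged and dried. Extracts were run by HILIC (BEH Amide) LC-MS/MS in negative mode, 10 mM NH4HCO3/MeCN.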

HepG2 cells [12] = assay: LC-MS/MS detection of 3-PG and 2-PG; assay type: cell-based, human; conditions: 10 mM FBP, 30 min
Outline: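 HepG2 cells (2 × 10^6/well, triplicates) were treated with 10 mM test compound for 0.5 h in 5 mM glucose, or H2O as control. Cells were extracted in cold 80% MeOH and analysed by HILIC LC-MS/MS in negative mode. The 3-PG and 2-PG fraction came from the m/z 97/(79 + 97) fragment ratio against standard-mixture curves. Values were scaled to the WT total mono-PG concentration.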

sgCTRL HepG2 cells [13] = assay: Lactate production, sgCTRL HepG2 cells; assay type: cell-based, human; conditions: FBP 10 mM, 30 min
Outline: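 HepG2 cells were cultured overnight in 96 wells, then treated with H2O or 10 mM test compound for 0.5 h, or with H2O or 1 mM derivative for 24 h. Lactate in the culture medium was measured with a lactate assay kit.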

sgCTRL HepG2 cells [14] = assay: Glucose consumption, sgCTRL HepG2 cells; assay type: cell-based, human; conditions: FBP 10 mM, 30 min
Outline: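 HepG2 cells were cultured overnight in 96 wells, then treated with H2O or 10 mM test compound for 0.5 h, or with H2O or 1 mM derivative for 24 h. Glucose consumption from the culture medium was measured with a glucose oxidase kit.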

HepG2 cells [15] = assay: Cell viability / proliferation assay; assay type: cell-based, human; conditions: sgCTRL HepG2, FBP 10 mM, 24 h, glucose-free medium
Outline: (§3)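 HepG2 cells (5000/well) were allowed to adhere overnight. They were exposed 24 h to a dilution series of test compound in glucose-free or 5 mM glucose medium, or to derivatives in 25 mM glucose medium for 24 h or 48 h. Viability was read by CCK8 colorimetry. PGAM1-knockout cells were made with a LentiCRISPR v2 sgRNA (HEK293T-packaged lentivirus, polybrene 10 µg/mL for 24 h) and selected with puromycin.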

sgPGAM1 HepG2 cells = assay: Cell viability / proliferation assay; assay type: cell-based, human; conditions: sgPGAM1 HepG2, FBP 10 mM, 24 h, glucose-free medium
Outline: as §3

Sequence of recombinant human GAPDH (P04406 43-335): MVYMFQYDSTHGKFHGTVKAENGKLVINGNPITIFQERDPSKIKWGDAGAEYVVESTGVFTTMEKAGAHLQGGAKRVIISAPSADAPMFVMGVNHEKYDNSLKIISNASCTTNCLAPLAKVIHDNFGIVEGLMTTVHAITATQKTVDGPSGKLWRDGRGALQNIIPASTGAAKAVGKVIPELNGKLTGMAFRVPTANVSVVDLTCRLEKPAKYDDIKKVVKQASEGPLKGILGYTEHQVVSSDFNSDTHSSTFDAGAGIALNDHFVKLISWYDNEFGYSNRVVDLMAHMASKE

## O=C(COP(=O)(O)O)[C@@H](O)[C@H](O)[C@H](O)COP(=O)(O)O [FBP, fructose-1,6-bisphosphate]
Recombinant human GAPDH
  thermal stability of recombinant protein: increased
PMM2 [1]
  thermal stability of recombinant protein: increased
Recombinant human PRPS1
  thermal stability of recombinant protein: increased
PGM1 [2]
  thermal stability of recombinant protein: increased
Recombinant human RAN
  thermal stability of recombinant protein: reduced
Recombinant human HDAC2
  thermal stability of recombinant protein: reduced
Recombinant human OXSR1
  thermal stability of recombinant protein: reduced
Recombinant PGAM1 [3]
  EC50: 480 µM
  effect on PGAM1 enzymatic activity: could activate the enzyme
PGAM1-H11A
  activation effect towards PGAM1-H11A mutant: lost its activation effect
PGM1 [4]
  IC50: 2790 µM
PMM2 [5]
  IC50: 7910 µM
Recombinant PGAM1 [6]
  Kd: 166 µM
PGM1 [7]
  Kd: 235 µM
PMM2 [8]
  Kd: 247 µM
Recombinant PGAM1 [9]; concentration-dependent immunoblotting, recombinant PGAM1
  concentration able to phosphorylate PGAM1: 1 mM
Recombinant PGAM1 [9]; recombinant PGAM1
  PGAM1 phosphorylation / 3-pHis modification: act as a phosphate donor to form 3-pHis modification
Recombinant PGAM1 [9]; time-dependent PGAM1 histidine phosphorylation
  time after which 3-pHis modification decayed: > 4 h
[10]
  histidine phosphorylation of Flag-tagged PGAM1 in living cells: Dose-dependent histidine phosphorylation
HepG2 cells [11]
  intracellular FBP concentration after exogenous treatment: 1.435 ± 0.062 mM
HepG2 cells [12]
  2-PG/3-PG ratio: significant increased
sgCTRL HepG2 cells [13]
  lactate production: significant increases
sgCTRL HepG2 cells [14]
  glucose consumption: significant increases
HepG2 cells [15]
  cell proliferation: significantly upregulated
sgPGAM1 HepG2 cells
  effect on cell proliferation in PGAM1-knockout cells: abolished

## O=P(O)(O)O[C@H]1O[C@H](CO)[C@@H](O)[C@H](O)[C@H]1O [G1P, α-D-glucose-1-phosphate]
Recombinant PGAM1 [3]
  effect on PGAM1 enzymatic activity: did not regulate the enzymatic activity

## C=C(OP(=O)(O)O)C(=O)O [PEP, phosphoenolpyruvate, reference compound]
Recombinant PGAM1 [9]; recombinant PGAM1
  PGAM1 phosphorylation / 3-pHis modification: weak phosphorylation

## D-glucose-6-phosphate [G6P]
Recombinant PGAM1 [3]
  effect on PGAM1 enzymatic activity: did not regulate the enzymatic activity

## D-mannose-6-phosphate [M6P]
Recombinant PGAM1 [3]
  effect on PGAM1 enzymatic activity: did not regulate the enzymatic activity

## fructose-1-phosphate [F1P]
Recombinant PGAM1 [3]
  effect on PGAM1 enzymatic activity: did not regulate the enzymatic activity

## fructose-6-phosphate [F6P]
Recombinant PGAM1 [3]
  effect on PGAM1 enzymatic activity: did not regulate the enzymatic activity
